Results: ChEMBL document CHEMBL1149266, “2,3-diaminopyridine bradykinin B1 receptor antagonists” (J Med Chem, 2004)

What was measured:
B1 bradykinin receptor [1] = molecular target: T1, B1 bradykinin receptor (Oryctolagus cuniculus, UniProt P48748); assay: Binding affinity to rabbit bradykinin B1 receptor
T1 sequence (P48748 whole entry): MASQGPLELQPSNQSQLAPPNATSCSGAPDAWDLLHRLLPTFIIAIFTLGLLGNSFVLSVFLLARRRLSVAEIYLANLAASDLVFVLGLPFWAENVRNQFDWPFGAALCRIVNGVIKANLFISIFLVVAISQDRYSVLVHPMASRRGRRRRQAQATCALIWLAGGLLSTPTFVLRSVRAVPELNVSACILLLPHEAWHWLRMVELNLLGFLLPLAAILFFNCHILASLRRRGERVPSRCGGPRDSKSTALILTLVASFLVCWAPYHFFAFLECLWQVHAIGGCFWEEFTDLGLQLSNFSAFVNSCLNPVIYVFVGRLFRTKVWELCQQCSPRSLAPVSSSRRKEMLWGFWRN
In short: (§1)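 Radioligand binding at rat or rabbit B1 receptor; Ki in nM. Values are the average of at least two experiments, with ±25% interassay variability.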

B1 bradykinin receptor [2] = molecular target: T2, B1 bradykinin receptor (Rattus norvegicus, UniProt P97583); assay: Displacement of [3H]des-arg10 kallidin from rat bradykinin B1 receptor expressed in CHO cells; type: cell-based; in short: as §1
T2 sequence (P97583 whole entry): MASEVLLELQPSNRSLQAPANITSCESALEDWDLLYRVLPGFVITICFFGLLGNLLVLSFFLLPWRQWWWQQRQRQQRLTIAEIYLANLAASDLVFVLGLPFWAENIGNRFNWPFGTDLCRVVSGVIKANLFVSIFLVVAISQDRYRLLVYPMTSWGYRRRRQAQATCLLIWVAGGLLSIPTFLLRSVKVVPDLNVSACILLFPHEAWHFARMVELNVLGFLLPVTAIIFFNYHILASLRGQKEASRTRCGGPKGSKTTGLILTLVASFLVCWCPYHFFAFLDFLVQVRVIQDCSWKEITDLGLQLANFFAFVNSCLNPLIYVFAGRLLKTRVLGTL

B1 bradykinin receptor [3] = molecular target: T3, B1 bradykinin receptor (Homo sapiens, UniProt P46663); assay: Displacement of [3H]des-arg10, leu9-kallidin from human bradykinin B1 receptor expressed in CHO cells; type: cell-based
T3 sequence (P46663 whole entry): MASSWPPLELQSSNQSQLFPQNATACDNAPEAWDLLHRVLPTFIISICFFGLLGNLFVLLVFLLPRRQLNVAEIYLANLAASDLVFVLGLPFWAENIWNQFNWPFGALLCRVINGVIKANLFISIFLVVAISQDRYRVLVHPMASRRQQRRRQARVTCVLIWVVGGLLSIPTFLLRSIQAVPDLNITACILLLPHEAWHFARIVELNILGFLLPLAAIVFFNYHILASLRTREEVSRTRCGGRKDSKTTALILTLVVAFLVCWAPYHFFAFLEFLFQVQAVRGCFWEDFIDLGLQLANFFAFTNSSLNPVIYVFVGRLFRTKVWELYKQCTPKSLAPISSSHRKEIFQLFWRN
In short: (§2)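 Radioligand binding using CHO cells that stably express the human B1 or B2 receptor, with the appropriate radioligand for each; Ki in nM.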

B1 bradykinin receptor [4] = molecular target: T1, B1 bradykinin receptor; assay: Activity at rabbit bradykinin B1 receptor assessed by FLIPR assay; type: functional
In short: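 FLIPR functional assay using functionally active rabbit B1 receptors; IC50 in nM. Values are the average of at least two experiments, with ±30% interassay variability.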

[5] = molecular target: T4, B1 bradykinin receptor (Oryctolagus cuniculus) (UniProt P48748); assay: Inhibition of desArg9-bradykinin-induced decrease in mean arterial blood pressure in iv dosed New Zealand white rabbit; type: functional, organism-based
T4 sequence (whole entry): T1 sequence (P48748 whole entry)
In short: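 Rabbits received iv LPS to induce vascular B1 receptors. The depressor blood pressure response to DABK (1 μg/kg iv) was recorded. Rising iv doses of antagonist were given as pretreatment before repeated DABK doses, giving an AD50 (mg/kg). Three rabbits per experiment.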

[6] = Oral bioavailability in Sprague-Dawley rat at 10 mg/kg, po; type: ADME, organism-based; settings: in vivo
[7] = Oral bioavailability in mongrel dog at 3 mg/kg, po; type: ADME, organism-based, Canis lupus familiaris; settings: in vivo
[8] = Clearance in Sprague-Dawley rat at 2 mg/kg, iv; type: ADME, organism-based; set-up: dose 2 mg/kg, route intravenous; settings: in vivo
Oryctolagus cuniculus = assay: Antinociceptive effect against CFA-induced hyperalgesia in iv dosed New Zealand rabbit model by spinal nociceptive reflex assay; type: functional; settings: read-out: ID50 (the source's name)
In short: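 CFA was used to induce mechanical hyperalgesia in the rabbit hind paw. The read-out was inhibition of the spinal nociceptive reflex to a noxious pinch of the inflamed paw. Antagonist was dosed iv over a dose range, giving an ID50 (mg/kg). Three rabbits per experiment.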

B1 bradykinin receptor [9] = molecular target: T3, B1 bradykinin receptor; assay: Antagonist activity at bradykinin B1 receptor expressed in CHO cells assessed as inhibition of des-arg10-kallidin-induced increase in cytosolic calcium level by FLIPR assay; type: functional, cell-based
In short: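 FLIPR functional assay using functionally active human B1 receptors; IC50 in nM.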

[10] = Clearance in mongrel dog at 1 mg/kg, iv; type: ADME, organism-based, Canis lupus familiaris; set-up: dose 1 mg/kg, route intravenous; settings: in vivo
[11] = Half life in mongrel dog at 1 mg/kg, iv; type: ADME, organism-based, Canis lupus familiaris; set-up: dose 1 mg/kg, route intravenous; settings: in vivo
[12] = Half life in Sprague-Dawley rat at 2 mg/kg, iv; type: ADME, organism-based; set-up: dose 2 mg/kg, route intravenous; settings: in vivo
B2 bradykinin receptor = molecular target: T5, B2 bradykinin receptor (Homo sapiens, UniProt P30411); assay: Displacement of [3H]bradykinin from human bradykinin B2 receptor expressed in CHO cells; type: cell-based; in short: as §2
T5 sequence (P30411 whole entry): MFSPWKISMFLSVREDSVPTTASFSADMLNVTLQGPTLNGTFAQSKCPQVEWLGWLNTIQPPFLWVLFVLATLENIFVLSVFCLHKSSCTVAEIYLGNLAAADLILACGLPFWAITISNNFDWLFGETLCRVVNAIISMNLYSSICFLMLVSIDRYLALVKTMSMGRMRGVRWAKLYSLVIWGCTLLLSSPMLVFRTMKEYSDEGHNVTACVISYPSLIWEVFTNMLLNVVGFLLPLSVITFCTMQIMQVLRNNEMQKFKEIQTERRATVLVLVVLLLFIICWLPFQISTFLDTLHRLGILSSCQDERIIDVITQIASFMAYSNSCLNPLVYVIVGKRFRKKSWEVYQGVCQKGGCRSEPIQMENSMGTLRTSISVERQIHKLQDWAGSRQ

Row | Structure (SMILES) | Ki (B1 bradykinin receptor [1]) | Ki (B1 bradykinin receptor [2]) | Ki (B1 bradykinin receptor [3]) | IC50 (B1 bradykinin receptor [4]) | AD50 [5] [mg/kg] | bioavailability [6] [%] | bioavailability [7] [%] | clearance [8] [mL/min/kg] | ED50 (Oryctolagus cuniculus) [mg/kg] | IC50 (B1 bradykinin receptor [9]) | clearance [10] [mL/min/kg] | half-life [11] [h] | half-life [12] [h] | Ki (B2 bradykinin receptor) [nM]
1 | C[C@@H](Nc1nccc(Cl)c1NC(=O)CC#N)c1ccc(-c2cccc(F)c2-c2nnnn2C)cc1 | 41.5 nM (antagonist) | 12 nM (antagonist) | 6 nM (antagonist) | – | – | – | – | – | – | – | – | – | – | –
2 | COC(=O)c1c(F)cccc1-c1ccc([C@@H](C)Nc2nccc(Cl)c2NC(=O)CC#N)cc1 | 0.69 nM (antagonist) | 35.3 nM (antagonist) | 0.4 nM (antagonist) | 2.4 nM (antagonist) | 0.57 | 50 | 34 | 11 | 2.1 | 0.25 nM (antagonist) | 9 | 2.7 | 2.1 | –
3 | C[C@@H](Nc1nccc(Cl)c1NC(=O)CC#N)c1ccc(-c2cccc(F)c2C#N)cc1 | – | – | 2 nM (antagonist) | – | – | 80 | – | 8.3 | – | – | – | – | 0.9 | –
4 | C[C@@H](Nc1nccc(Cl)c1NC(=O)CC#N)c1ccc(-c2cccc(F)c2-c2nnn(C)n2)cc1 | 3 nM (antagonist) | 119 nM (antagonist) | 0.5 nM (antagonist) | 3.9 nM (antagonist) | 0.28 | 73 | 69 | 9 | 3.1 | 1.17 nM (antagonist) | 2.4 | 3.8 | 7.8 | –
5 | Cc1noc(-c2c(F)cccc2-c2ccc([C@@H](C)Nc3nccc(Cl)c3NC(=O)CC#N)cc2)n1 | 2.7 nM (antagonist) | 81 nM (antagonist) | 0.5 nM (antagonist) | 12.3 nM (antagonist) | – | 62 | 14 | 9.5 | – | 0.94 nM (antagonist) | 7.3 | 2.1 | 8.8 | –
6 | C[C@@H](Nc1nccc(Cl)c1NC(=O)CC#N)c1ccc(-c2cccc(F)c2C(F)(F)F)cc1 | – | – | 1.1 nM (antagonist) | – | – | 52 | – | 36 | – | – | – | – | 1.8 | –
7 | COC(=O)c1ccc(C)cc1-c1ccc([C@@H](C)Nc2nccc(C)c2NC(=O)CC#N)cc1 | – | – | 1.2 nM (antagonist) | – | – | 21 | – | 42 | – | 1.4 nM (antagonist) | – | – | 0.6 | > 10000
8 | CCCCC(=O)Nc1cccnc1NCc1ccc(-c2ccccc2C(=O)OC)cc1 | – | – | 200 nM (antagonist) | – | – | – | – | – | – | – | – | – | – | –
9 | COC(=O)c1ccc(Cl)cc1-c1ccc([C@@H](C)Nc2nccc(Cl)c2NC(=O)CC#N)cc1 | – | – | 0.8 nM (antagonist) | – | – | 6 | 2 | 25 | – | 1.5 nM (antagonist) | 5.5 | 0.9 | 0.5 | –
10 | Cc1nc(-c2c(F)cccc2-c2ccc([C@@H](C)Nc3nccc(Cl)c3NC(=O)CC#N)cc2)no1 | – | – | 0.7 nM (antagonist) | – | – | 50 | 25 | 4.9 | – | 0.78 nM (antagonist) | 5.9 | 2 | 12.9 | –
11 | COC(=O)c1c(Cl)cccc1-c1ccc([C@@H](C)Nc2nccc(Cl)c2NC(=O)CC#N)cc1 | 1.1 nM (antagonist) | 35.7 nM (antagonist) | 0.7 nM (antagonist) | 7.2 nM (antagonist) | 0.8 | 43 | 23 | 24 | 0.9 | 0.85 nM (antagonist) | 8.7 | 6.3 | 1.3 | –
